Source: PubChem BioAssay
HTR5A inv ag: counter-screen for OPRM1-OPRD1 inverse agonists: human HTR5A inverse agonism; P47898; HTR5A cell line, luminescence; inhibition, % at 9.3 µM; 0.083% of 340,000 active; in the data active = inhibition mostly above about 23%, no sharp cut-off; inactive = mostly below about 18%;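 note: 0% = cells with DMSO and 100% = no-cell wells with DMSO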
Target sequence (P47898 whole entry, looked up): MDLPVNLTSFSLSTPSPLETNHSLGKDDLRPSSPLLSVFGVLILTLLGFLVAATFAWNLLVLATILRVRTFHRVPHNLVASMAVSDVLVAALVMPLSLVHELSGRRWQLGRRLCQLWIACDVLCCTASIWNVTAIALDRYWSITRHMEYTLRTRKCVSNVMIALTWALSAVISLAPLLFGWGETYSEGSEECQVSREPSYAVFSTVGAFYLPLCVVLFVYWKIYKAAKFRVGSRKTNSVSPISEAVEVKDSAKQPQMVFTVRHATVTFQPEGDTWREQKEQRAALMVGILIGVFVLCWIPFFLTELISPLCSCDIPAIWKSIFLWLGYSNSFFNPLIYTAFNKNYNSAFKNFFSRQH
OPRM1-OPRD1 inv: mu-delta opioid heterodimer inverse agonism | P35372+P41143 | cell-based MOR-DOR heterodimer luminescence | inhibition, % at 9.3 µM | 0.21% of 340,000 active; in the data active = inhibition above about 22%, passing the limit was not always enough;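 note: 0% = cells with DMSO and 100% = wells without cells with DMSO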
Lipid droplet: hepatic lipid droplet formation modulation. AML12 mouse hepatocytes, oleate lipid droplets, BODIPY imaging. inhibition, % at 6.5 µM. 0.4% of 240,000 active. AID 1656;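 active = lipid droplet intensity inhibited by at least 50%, with more than 500 cells counted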
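Material: mouse AML12 hepatocyte cell line, fixed after treatment; Timing: compound with oleate, overnight; Technique: high-content imaging of BODIPY-stained droplets and DAPI nuclei; Probe or stimulus: oleate, 100 µM final; Dosing: compound at 6.5 µM only.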
OPRM1-OPRD1 ag: agonists of human mu-delta opioid receptor heterodimerization; 0.3% of 340,000 active; cells, OPRM1-OPRD1 heterodimerization, luminescence; AID 504326; activation, % at 9.3 µM; in the data active = activation above about 18%;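 note: 0% = vehicle-treated cells and 100% = reference agonist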
HTR5A ag ctr: activates human HTR5A in OPRM1-OPRD1 agonist counter-screen | HTR5A agonist assay, luminescence, cell-based | activation, % at 9.3 µM | 0.61% of 340,000 active; in the data active = activation mostly above about 9.5%, no sharp cut-off; inactive = mostly below about 7.6%;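 note: 0% = cells with vehicle only and 100% = reference agonist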
Lipid drop inh: hepatic lipid droplet formation inhibition, confirmed. inhibition, % at 5.2 µM. shares compounds with Lipid droplet. AML12 mouse hepatocytes, BODIPY lipid droplet imaging; droplets induced with 100 µM oleic acid. 65% of 870 active. AID 463183;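 active = inhibition of lipid droplet metric at least 50%, with more than 300 cells in each of four replicates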;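 note: plate controls were DMSO with oleic acid for no effect and 5 µM Triacsin-C for full effect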
AML12 tox img: toxic to AML12 mouse hepatocytes in counter-screen | shares compounds with Lipid droplet | AID 463200 | 3% of 870 active | z-score at 5 µM | DAPI nuclear morphology cytotoxicity imaging; stronger effect = higher value; cells fed 100 µM oleate overnight; in the data active = z-score above about 6.3;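 note: compound exposure lasted overnight at 37 °C before fixation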
AML12 tox conf: confirmation of cytotoxicity in AML12 mouse hepatocytes; shares compounds with Lipid droplet; AML12 mouse hepatocyte viability, ATP luminescence; cells loaded with 100 µM oleic acid; cytotoxicity, % at 50 µM; 530 tested, under 10 active; AID 463219;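 active = cytotoxicity above 50% in each of four replicates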;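 note: compound exposure lasted overnight at 37 °C before the ATP read; 0% = DMSO-treated cells and 100% = wells with no cells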
Numbers without * were called inactive; . = no result given. The list is not random: actives were taken first. Their share in the collection is about 1.4%.

SMILES	HTR5A inv ag	OPRM1-OPRD1 inv	Lipid droplet	OPRM1-OPRD1 ag	HTR5A ag ctr	Lipid drop inh	AML12 tox img	AML12 tox conf
COc1ccc(CC(=O)Nc2cccc(S(=O)(=O)N3CCOCC3)c2)cc1OC	0	2	.	-1	0	.	.	.
Cc1ccc2c(c1)c1nnc(SCC(=O)Nc3cccc(Cl)c3C)nc1n2CC(=O)O	-1	0	3	0	1	.	.	.
COc1ccccc1NS(=O)(=O)c1ccc(N/N=C/c2c(C)nn(-c3ccccc3)c2N2CCCC2)c([N+](=O)[O-])c1	-10	10	100*	-2	-4	114*	-1	25
COc1ccc(NC(=O)Cc2c(C)n(C(=O)c3ccc(Cl)cc3)c3ccc(OC)cc23)cc1	14	-9	83*	1	-5	98*	0.43	.
O=C(CSc1nc(O)cc(=O)[nH]1)N1c2ccccc2Sc2ccccc21	.	.	56*	.	.	9	0.47	.
CCN(CC)C(=O)[C@H]1C[C@H](CC(=O)NCC23CC4CC(CC(C4)C2)C3)C(=O)N2CCc3c([nH]c4ccc(Cl)cc34)[C@]12C	-12	-5	.	1	3	.	.	.
COc1cc(CN2CCC(n3nccc3NC(=O)CCCc3ccccc3)CC2)ccc1F	-3	-12	-5	2	1	.	.	.
COc1ccc(-n2nnc3c(=O)n(Cc4ccccc4C)cnc32)cc1	-9	12	.	-2	0	.	.	.
COC(=O)/C(=C\c1ccc2c(c1)c1ccccc1n2C)NC(=O)c1ccccc1	6	-2	52*	0	-3	93*	0.98	1
O=C(NCc1ccc(C(=O)O)cc1)OCc1ccccc1	-4	10	63*	-2	1	15	0.0019	.
COc1ccc(Cl)cc1NC(=O)CCc1ccccc1	-13	-3	-14	1	5	.	.	.
C=CCN(C(=O)c1csnn1)C(C(=O)NC1CCCCC1)c1ccccc1F (stereo not given)	-16	10	56*	-2	6	93*	-0.66	12
CC(=O)Nc1ccc(-c2csc(NC(=O)Cc3cccc(F)c3)n2)cc1	-14	2	64*	0	5	100*	0.11	-14
CCN(C(=O)COC(=O)c1cc(=O)c2ccccc2o1)c1c(N)n(Cc2ccccc2)c(=O)[nH]c1=O	3	10	.	-1	3	.	.	.
CCOC(=O)c1ccc(NC(=O)CN(Cc2ccc(Cl)cc2)S(C)(=O)=O)cc1	-46	-1	50*	0	1	76*	-0.59	2
CC(CNc1ccccc1O)C(=O)O (stereo not given)	-11	-15	-14	3	10	.	.	.
CCOc1ccccc1NC(=O)C1CCN(C(=O)NCc2ccccc2)CC1	-6	18	130*	-3	2	110*	-0.4	6
COc1ccc2c(c1)-c1c(ssc1=S)C(C)(C)N2S(=O)(=O)c1ccc(C)cc1	0	20	51*	-4	-5	61	1.3	.
COc1ccc(C2(c3ccc(OC)cc3)NC(=O)N(CC(=O)Nc3cc(C)ccc3OC)C2=O)cc1	13	15	86*	-3	-3	106*	-1	12
NS(=O)(=O)c1ccc(CCNCC(=O)NCc2ccccc2Cl)cc1	-1	2	.	0	0	.	.	.
COc1ccc(Cn2c(-c3ccccc3C)nc3c(c(=O)c4ccccc4n3C)c2=O)cc1	-15	11	.	-2	5	.	.	.
CCN(CC)S(=O)(=O)c1ccc(C(=O)NCc2ccc3[nH]c4c(c3c2)CCCC4)cc1	-1	4	85*	-1	0	90*	0.14	16
NS(=O)(=O)c1cccc(NC(=O)CSc2nnc(-c3ccccc3F)n2C2CC2)c1	13	-2	-23	0	3	.	.	.
CCOc1ccc(CN(C)C(=O)CNC(=O)c2ccc(Br)o2)cc1OC	-23	13	80*	-2	8	85*	0.71	13
O=C(c1ccco1)N1CCC(c2nc3c(nnn3Cc3c(Cl)cccc3Cl)c(=O)[nH]2)CC1	-30	-3	-6	0	1	.	.	.
SMILES	HTR5A inv ag	OPRM1-OPRD1 inv	Lipid droplet	OPRM1-OPRD1 ag	HTR5A ag ctr	Lipid drop inh	AML12 tox img	AML12 tox conf
COCCN1C(=O)/C(=C/c2ccc(N3CCCC3)cc2C)SC1=S	-13	17	105*	-4	3	105*	-0.08	.
CC(=O)c1ccc(N2C(=NC(=O)C3CCCCC3)SC3CS(=O)(=O)CC32)cc1 (stereo not given)	-7	9	-5	-2	-6	.	.	.
O=C(CC1C[C@H](C(=O)N2CCOCC2)[C@@]2(CCC3CCCC3)c3[nH]c4ccccc4c3CCN2C1=O)NCCCn1ccnc1 (stereo not given in full)	5	13	.	-3	-2	.	.	.
Cc1ccc(C(O)C(=O)c2ccco2)cc1 (stereo not given)	13	15	.	-3	-3	.	.	.
CC(C)(C)NC(=O)CSc1nc2ccc(Nc3nc(N4CCOCC4)nc(N4CCOCC4)n3)cc2s1	0	9	53*	-1	2	89*	0.59	-2
CCCCOc1ccc(-c2ncc([N+](=O)[O-])cn2)cc1	5	2	51*	0	0	19	0.84	.
Cc1coc2cc3oc(=O)cc(C)c3cc12	5	2	52*	0	1	-22	0.57	.
Cc1occc1C(=O)N/N=C/c1cccnc1	10	-9	.	1	-4	.	.	.
Cc1c(Cl)sn(-c2ccc(Cl)cc2)c1=O	-54	-208	59*	36*	19*	-13	11*	.
CCOc1ccccc1NC(=O)CCC(=O)Nc1ccccc1OCC	-15	-2	60*	0	1	94*	-0.26	12
CCOn1c(=O)c(=O)n(OC)c2ccccc21	-24	5	-2	-1	3	.	.	.
CCCCSCCCNC(=O)c1ccc2c(c1)N(CC)C(=O)c1ccccc1S2=O (stereo not given)	-14	-6	60*	1	4	88*	0.053	14
CCOc1ccccc1NC(=O)N1CCC(C(=O)c2ccc(F)cc2)CC1	-4	4	59*	-1	0	95*	0.0025	13
O=C(CCNC(=O)C1CCN(S(=O)(=O)c2ccc(F)cc2)CC1)NCc1ccccc1Cl	-10	11	51*	-2	-1	22	-0.6	.
COc1ccc(CCNC(=O)NCCc2c[nH]c3ccccc23)cc1OC	-15	16	6	-4	4	.	.	.
O=c1[nH]cnc2sc3c(c12)CCN(Cc1ccccc1)C3	15	5	55*	-1	7	24	-0.011	.
CN(C)C(=O)c1ccc(-n2cnc3ccccc3c2=O)cc1	6	2	5	0	-2	.	.	.
